In ChEMBL document CHEMBL1833926, “Bicyclic heteroaryl inhibitors of stearoyl-CoA desaturase: from systemic to liver-targeting inhibitors” (Bioorg Med Chem Lett, 2011):
Active and inactive are the calls of the source. The calls are words filed in the database; no cut-off is given here.

What was measured:
[1] = target: Acyl-CoA (8-3)-desaturase (Homo sapiens) (UniProt O60427); assay: Inhibition of delta-5 desaturase
[2] = target: T1, Acyl-CoA 6-desaturase (Homo sapiens) (UniProt O95864); assay: Inhibition of delta-6 desaturase
T1 sequence (whole entry): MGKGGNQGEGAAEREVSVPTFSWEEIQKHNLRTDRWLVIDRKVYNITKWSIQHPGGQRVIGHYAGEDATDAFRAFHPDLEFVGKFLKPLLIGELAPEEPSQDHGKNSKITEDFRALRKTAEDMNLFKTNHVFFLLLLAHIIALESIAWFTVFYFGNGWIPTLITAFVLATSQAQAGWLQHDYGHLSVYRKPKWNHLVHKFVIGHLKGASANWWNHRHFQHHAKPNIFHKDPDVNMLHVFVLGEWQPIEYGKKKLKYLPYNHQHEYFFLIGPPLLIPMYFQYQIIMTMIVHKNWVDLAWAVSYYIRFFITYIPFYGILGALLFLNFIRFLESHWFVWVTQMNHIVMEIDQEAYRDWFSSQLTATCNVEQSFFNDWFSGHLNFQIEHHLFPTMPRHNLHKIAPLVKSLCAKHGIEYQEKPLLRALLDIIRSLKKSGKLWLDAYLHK

Acyl-CoA desaturase 1 [3] = target: T2, Acyl-CoA desaturase 1 (Rattus norvegicus, UniProt P07308); assay: Inhibition of rat SCD1 in rat liver microsome
T2 sequence (P07308 whole entry): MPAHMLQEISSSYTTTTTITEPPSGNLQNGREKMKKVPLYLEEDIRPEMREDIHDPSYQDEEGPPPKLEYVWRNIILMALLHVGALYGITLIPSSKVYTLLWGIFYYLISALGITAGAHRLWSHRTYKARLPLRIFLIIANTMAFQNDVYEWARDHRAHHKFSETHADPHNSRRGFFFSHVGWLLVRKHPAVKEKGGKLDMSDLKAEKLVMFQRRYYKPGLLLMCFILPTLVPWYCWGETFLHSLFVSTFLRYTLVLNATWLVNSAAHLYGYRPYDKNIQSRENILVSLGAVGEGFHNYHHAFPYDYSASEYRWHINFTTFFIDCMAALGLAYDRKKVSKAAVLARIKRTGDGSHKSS

Stearoyl-CoA desaturase = target: T3, Stearoyl-CoA desaturase (Homo sapiens, UniProt O00767); assay: Inhibition of SCD1 in human HepG2 cells; format: cell-based
T3 sequence (O00767 whole entry): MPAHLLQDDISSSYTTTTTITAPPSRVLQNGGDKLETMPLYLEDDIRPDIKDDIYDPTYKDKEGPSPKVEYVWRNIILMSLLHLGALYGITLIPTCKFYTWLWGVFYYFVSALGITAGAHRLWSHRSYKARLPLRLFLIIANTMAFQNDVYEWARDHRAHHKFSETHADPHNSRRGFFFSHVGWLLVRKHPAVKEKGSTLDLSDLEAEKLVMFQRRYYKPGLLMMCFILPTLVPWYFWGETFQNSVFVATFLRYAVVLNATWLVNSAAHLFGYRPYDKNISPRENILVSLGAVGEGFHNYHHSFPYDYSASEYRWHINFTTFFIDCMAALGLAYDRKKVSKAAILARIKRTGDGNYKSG

[4] = AUC (0 to 24 hrs) in C57BL/6 mouse at 10 mg/kg, po; format: ADME, organism-based, C57BL6; set-up: time < 24 hr, dose 10 mg/kg, route oral; conditions: whole blood
Procedure, shortened: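 Oral gavage, 10 mg/kg in 0.5% methocel, to C57BL6 mice; whole blood exposure measured over 0–24 h as AUC.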

[5] = Drug uptake in C57BL/6 mouse liver at 10 mg/kg, po after 6 hrs; format: ADME, organism-based, C57BL6; set-up: dose 10 mg/kg, route oral; conditions: read-out: Drug uptake
Procedure, shortened: (§1)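 Single oral dose of 10 mg/kg in 0.5% methocel given to C57BL6 mice on normal chow. Drug levels measured 6 h post-dose in liver, white adipose, skin and Harderian glands. Liver/tissue fold selectivity taken from these levels.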

[6] = Ratio of drug uptake in liver to skin in C57BL/6 mouse liver at 10 mg/kg, po after 6 hrs; format: ADME, organism-based, C57BL6; set-up: dose 10 mg/kg, route oral; conditions: in vivo; procedure, shortened: as §1
[7] = Ratio of drug uptake in liver to harderian glands in C57BL/6 mouse at 10 mg/kg, po after 6 hrs; format: ADME, organism-based, C57BL6; set-up: dose 10 mg/kg, route oral; conditions: in vivo; procedure, shortened: as §1
[8] = Drug uptake in C57BL/6 mouse adipose tissue at 10 mg/kg, po after 6 hrs; format: ADME, organism-based, C57BL6; set-up: dose 10 mg/kg, route oral; conditions: in vivo; procedure, shortened: as §1
[9] = Ratio of drug uptake in liver to adipose tissue in C57BL/6 mouse at 10 mg/kg, po after 6 hrs; format: ADME, organism-based, C57BL6; set-up: dose 10 mg/kg, route oral; conditions: in vivo; procedure, shortened: as §1
Acyl-CoA desaturase 1 [10] = target: T2, Acyl-CoA desaturase 1; assay: Inhibition of SCD1 in rat Hep cells; format: cell-based
Procedure, shortened: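 Whole-cell SCD1 inhibition measured in rat hepatocytes, which express OATP transporters, in the presence of 10% fetal bovine serum; IC50 determined.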

HepG2 [11] = assay: Ratio of IC50 for SCD1 in human HepG2 cells to IC50 for SCD1 in rat Hep cells; format: cell-based
Procedure, shortened: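 Fold shift computed as hHepG2 whole-cell IC50 over rat hepatocyte IC50.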

HepG2 [12] = assay: Ratio of IC50 for SCD1 in human HepG2 cells to IC50 for rat SCD1; format: cell-based
Procedure, shortened: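 Fold shift computed as hHepG2 whole-cell IC50 over the SCD1-induced rat liver microsomal enzyme IC50.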

Mus musculus [13] = assay: Inhibition of SCD1 activity in high carbohydrate diet fed C57BL/6 mouse assessed as reduction in conversion of [1-14C]stearic acid to [1-14C]oleic acid at 30 mg/kg, po after 3 hrs; format: functional; conditions: C57BL6, 3 h
Procedure, shortened: (§2)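 Mouse liver PD assay in C57BL6 mice on a high carbohydrate diet, n = 5/group. Compound given orally in 0.5% methocel. At 1 h, [1-14C]-stearic acid in 60% aqueous PEG 200 given iv. Livers harvested 2 h after tracer. Lipids hydrolyzed; SCD1 activity index = 14C-oleic/14C-stearic acid ratio.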

[14] = Drug uptake in C57BL/6 mouse liver at 30 mg/kg, po after 3 hrs; format: ADME, organism-based, C57BL6; set-up: dose 30 mg/kg, route oral; conditions: read-out: Drug uptake
Procedure, shortened: (§3)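 Drug levels in liver and plasma measured in the mouse liver PD study. C57BL6 mice on a high carbohydrate diet received an oral dose in 0.5% methocel. Samples were taken 3 h post-dose, with livers harvested 2 h after iv [1-14C]-stearic acid tracer.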

[15] = Plasma concentration in C57BL/6 mouse at 30 mg/kg, po after 3 hrs; format: ADME, organism-based, C57BL6; set-up: dose 30 mg/kg, route oral; procedure, shortened: as §3
[16] = Apparent permeability across pig LLC-PK1 cells; format: ADME, cell-based, Sus scrofa
Mus musculus [17] = assay: Inhibition of SCD1 activity in high carbohydrate diet fed C57BL/6 mouse assessed as reduction in conversion of [1-14C]stearic acid to [1-14C]oleic acid at 60 mg/kg, po after 3 hrs; format: functional, organism-based; set-up: dose 60 mg/kg; conditions: C57BL6; procedure, shortened: as §2
[18] = Drug uptake in C57BL/6 mouse liver at 60 mg/kg, po after 3 hrs; format: ADME, organism-based, C57BL6; set-up: dose 60 mg/kg, route oral; conditions: read-out: Drug uptake; procedure, shortened: as §3
[19] = Plasma concentration in C57BL/6 mouse at 60 mg/kg, po after 3 hrs; format: ADME, organism-based, C57BL6; set-up: dose 60 mg/kg, route oral; procedure, shortened: as §3

Acyl-CoA (8-3)-desaturase (Homo sapiens), sequence (O60427 whole entry, looked up): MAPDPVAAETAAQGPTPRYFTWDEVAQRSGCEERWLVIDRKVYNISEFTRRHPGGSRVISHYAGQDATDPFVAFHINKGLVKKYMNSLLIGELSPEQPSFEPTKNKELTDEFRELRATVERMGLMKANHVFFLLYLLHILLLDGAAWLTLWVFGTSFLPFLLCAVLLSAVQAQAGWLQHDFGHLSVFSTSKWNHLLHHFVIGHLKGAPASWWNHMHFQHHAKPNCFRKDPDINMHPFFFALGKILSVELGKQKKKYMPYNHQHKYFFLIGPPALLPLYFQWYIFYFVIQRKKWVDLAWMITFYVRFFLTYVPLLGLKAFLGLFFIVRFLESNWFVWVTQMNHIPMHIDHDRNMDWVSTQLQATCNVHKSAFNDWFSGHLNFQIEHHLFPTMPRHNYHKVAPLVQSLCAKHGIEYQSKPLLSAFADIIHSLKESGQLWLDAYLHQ

inhibition [1]	inhibition [2]	IC50 (Acyl-CoA desaturase 1 [3]) [nM]	IC50 (Stearoyl-CoA desaturase) [nM]	Structure (SMILES)	other results
inactive	inactive			FC(F)(F)c1ccccc1OC1CCN(c2ncc3nc[nH]c3n2)CC1	
inactive	inactive	8	59	Cc1nc2nc(N3CCC(Oc4ccccc4C(F)(F)F)CC3)sc2c(=O)[nH]1	AUC(0-t) at 24 h [4]: 30 µM·h; concentration at 6 h [5]: 21.8 µM; Ratio [6]: 7; Ratio [7]: 1.1; Drug uptake [8]: Not Active
inactive	inactive			Oc1nc2cnc(N3CCC(Oc4ccccc4C(F)(F)F)CC3)nc2[nH]1	
inactive	inactive	477	10600	Fc1ccc(Br)c(OC2CCN(c3nc4ccccc4s3)CC2)c1	
inactive	inactive			Fc1ccc(Br)c(OC2CCN(c3ncnc4[nH]cnc34)CC2)c1	
inactive	inactive			Fc1ccc(Br)c(OC2CCN(c3ncc4nc[nH]c4n3)CC2)c1	
				NC(=O)c1cnc(N2CCN(C(=O)c3ccccc3C(F)(F)F)CC2)s1	AUC(0-t) at 24 h [4]: 11 µM·h
inactive	inactive	1	17	Nc1nc2cnc(N3CCC(Oc4cc(F)ccc4Br)CC3)nc2s1	
		7	53	O=C(O)COc1nc2cnc(N3CCC(Oc4cc(F)ccc4Br)CC3)nc2s1	Ratio [9]: 173; Ratio [6]: 403; Ratio [7]: 3; IC50 (Acyl-CoA desaturase 1 [10]): 348 nM; Ratio IC50 (HepG2 [11]): < 1; Ratio IC50 (HepG2 [12]): 7
inactive	inactive	7	29	O=c1[nH]cnc2nc(N3CCC(Oc4ccccc4C(F)(F)F)CC3)sc12	
		1	< 39	Fc1ccc(Br)c(OC2CCN(c3ncnc4nc[nH]c34)CC2)c1	
inactive	inactive			Nc1ncnc2[nH]c(N3CCC(Oc4ccccc4C(F)(F)F)CC3)nc12	
		10	257	FC(F)(F)c1ccccc1OC1CCN(c2ncc3[nH]cnc3n2)CC1	
		38	319	O=c1[nH]c2cnc(N3CCC(Oc4ccccc4C(F)(F)F)CC3)nc2[nH]1	concentration at 6 h [5]: 24.7 µM; Ratio [9]: 3.6; Ratio [6]: 4.4; Ratio [7]: 0.8
		4	168	O=C(O)CNc1nc2cnc(N3CCC(Oc4cc(F)ccc4Br)CC3)nc2s1	Ratio [9]: 41; Ratio [6]: 145; Ratio [7]: 21; IC50 (Acyl-CoA desaturase 1 [10]): 158 nM; Ratio IC50 (HepG2 [11]): 1; Ratio IC50 (HepG2 [12]): 42; inhibition in vivo at 30 mg/kg (Mus musculus [13]): 72%; concentration at 3 h [14]: 4.1 µM; concentration at 3 h [15]: 0.2 µM
		10	48	FC(F)(F)c1ccccc1OC1CCN(c2ncnc3nc[nH]c23)CC1	
inactive	inactive	85	268	O=c1[nH]ccc2nc(N3CCC(Oc4ccccc4C(F)(F)F)CC3)sc12	
		266	24300	O=C(O)CCc1nc2nc(N3CCC(Oc4cc(F)ccc4Br)CC3)sc2c(=O)[nH]1	Ratio [9]: 31; Ratio [6]: 22; IC50 (Acyl-CoA desaturase 1 [10]): 168 nM; Ratio IC50 (HepG2 [11]): 145; Ratio IC50 (HepG2 [12]): 91; Papp [16]: 2 ×10⁻⁶ cm/s; inhibition (Mus musculus [17]): inactive; concentration at 3 h [18]: 3.3 µM; concentration at 3 h [19]: 0.2 µM
inactive	inactive	54	182	Cc1ncc2sc(N3CCC(Oc4ccccc4C(F)(F)F)CC3)nc2n1	
inactive	inactive	97	378	O=c1[nH]c(N2CCC(Oc3ccccc3C(F)(F)F)CC2)nc2[nH]cnc12	
inactive	inactive			FC(F)(F)c1ccccc1OC1CCN(c2ncnc3[nH]cnc23)CC1	
inactive	inactive	2	16	O=c1[nH]c(CO)nc2nc(N3CCC(Oc4ccccc4C(F)(F)F)CC3)sc12	
inactive	inactive	56		Nc1ncnc2nc(N3CCC(Oc4ccccc4C(F)(F)F)CC3)sc12	
		3	47	Fc1ccc(Br)c(OC2CCN(c3ncc4[nH]cnc4n3)CC2)c1	
inactive	inactive	83	755	FC(F)(F)c1ccccc1OC1CCN(c2nc3ncccc3s2)CC1	
